Measured values from PMC9091711 (RSC Advances, 2018).

What was measured:
[1] = tested on: Jurkat cells; experiment: Annexin V-FITC/PI apoptosis assay by flow cytometry; format: cell-based, human; conditions: 24 h, 4a at IC50 concentration
[2] = tested on: caspase-3; experiment: Active caspase-3 expression by flow cytometry; format: cell-based, human; conditions: Jurkat cells, 24 h, 4a at IC50 concentration
How it was run: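 Jurkat cells were seeded at 1 × 10^6 cells per well and left 12 h, then exposed to the test compound for 24 h. Cells were harvested, fixed in 70% ice-cold ethanol at −20 °C for 30 min, and washed twice with PBS. They were stained with FITC anti-active caspase-3 antibody for 60 min at room temperature in the dark, washed, resuspended in PBS and analysed by flow cytometry.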

[3] = cited from earlier work

SMILES: CC[C@@]1(O)C(=O)OCc2c1cc1n(c2=O)Cc2cc3ccccc3nc2-1 [CPT, camptothecin]
- Apoptotic dying cells (M2, Annexin-V-FITC fluorescence intensity) [1]: 68%
- Cells in late stage apoptosis ([1]; Annexin V-FITC/PI): 14%
- Active caspase-3 expression (M2, apoptotic cells) [2]: > 54%

SMILES: CC(C)(C)C[C@@H]1N[C@@H](C(=O)N[C@H]2CC[C@H](O)CC2)[C@H](c2cccc(Cl)c2F)[C@]12C(=O)Nc1cc(Cl)ccc12 [MI-773]
- Stability in solution [3]: low stability in solution
